# This is a sample that favours compounds with a hit; in the whole collection about 2.3% have one here.
# CFTR F508del cor: correctors of CFTR F508del function in bronchial epithelial cells | CFBE cells, YFP halide quenching; stimulated with forskolin plus potentiator P3; % fluorescence drop versus neutral controls | activity (quench increase), % at 7.58 µM | 350,000 compounds, 0.36% hits;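 active = mean added fluorescence quench of at least 8% versus neutral control, with both replicates also reaching 8%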;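 also: cells transiently co-express mutant CFTR-F508del with the halide-sensitive YFP; corrector assay measuring rescue of mutant channel to the surface after 24 h compound exposure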
# EWS-Fli inh: EWS/Fli transcriptional activity inhibition | A673 NR0B1-luciferase reporter, viability-normalised | AID 651661 | 350,000 compounds, 0.67% hits | inhibition, % at 12.6 µM;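 active = mean inhibition of at least 50% after viability correction, with every replicate also passing that limit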;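 also: firefly luciferase signal divided by Alamar Blue viability fluorescence both relative to DMSO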
# PAX8 reporter: inhibitors of PAX8 transcriptional activity in RMG-I cells | RMG-I TPO-luciferase reporter, SteadyGlo, 24 h | 360,000 compounds, 1.2% hits | inhibition, % at 12.6 µM;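 active = mean replicate inhibition at least 60% with every replicate also reaching 60%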;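 also: luciferase light reporting Pax8 driven TPO promoter activity; plate controls were median of neutral control wells for no effect and mitoxantrone controls for full effect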
# FN deposition inh: fibronectin deposition inhibition | AH1F fibroblasts, Alexa488-fibronectin deposition fluorescence, overnight | inhibition, % at 12.6 µM | 350,000 compounds, 0.086% hits;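 active = mean inhibition across replicates of 30% or more, regardless of how many single replicates reach that level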;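 also: positive control wells lacked labelled fibronectin entirely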
#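 Material: AH1F fibroblast monolayer depositing Alexa488-labelled fibronectin into matrix | Input: 10000 AH1F cells/well | Medium: DMEM plus 2% serum, read in PBS | Reagent: Alexa488-fibronectin, 24 nM final in well | Compound dosing: One dose per compound, pinned | Schedule: 1 h adhesion, overnight exposure | Measured by: Fluorescence at 485 nm excitation, 525 nm emission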
# PGC1a acetyl inh: lowers PGC1a acetylation signal in U2OS cells. AlphaScreen anti-acetyl-lysine; with virally co-expressed GCN5 acetyltransferase. inhibition, % at 15.6 µM. 350,000 compounds, 0.17% hits. AID 651687;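 active = every replicate shows inhibition of at least 40%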;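 also: 0% = neutral control wells and 100% = positive control wells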
# Env fusion inh: inhibitors of HIV Env-mediated cell fusion; HeLa-JRFL Env/CEM21 cell fusion, luciferase; inhibition, % at 12.3 µM; 360,000 compounds, 1.1% hits;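 active = mean replicate inhibition score of at least 50 and every replicate individually at or above 50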;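 also: 0% = plate neutral controls and 100% = maraviroc near 300 nM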
# Numbers without * were called inactive; nt = not tested or not shown; [ ] = dose if it differs, or a comment.
SMILES,CFTR F508del cor,EWS-Fli inh,PAX8 reporter,FN deposition inh,PGC1a acetyl inh,Env fusion inh
O=C(N/N=C/c1ccccc1)c1[nH]c2ccc(Br)cc2c1-c1ccccc1,4,76*,13,-15,nt,-157
O=C(c1ccccc1)c1ccccc1N1C(=O)C=CC1=O,-8,2,53,58*,-33,5
Cc1ccc(S(=O)(=O)N[C@@H]2C=C[C@H](CC(=O)O)O[C@H]2CO)cc1,-1,11,-9,nt,2,12[16.7 µM]
CC1CC(NS(=O)(=O)c2cc3c4c(c2)CCN4C(=O)CC3)CC(C)(C)C1 (stereo not drawn),-2,6,4,1,nt,61*
CN(C)C(=O)[C@@H]1[C@@H](CO)[C@@H]2Cn3c(ccc(-c4ccncc4)c3=O)[C@H]1N2CC1CCCC1,-1,1,nt,nt,nt,nt
O=C(Nc1ccc(F)cc1)Nc1cc(OCC(F)(F)F)cc(OCC(F)(F)F)c1,nt,nt,83*,-2,nt,70*
O=C(CCN1C(=O)/C(=C/c2ccccc2Cl)SC1=S)N1CCCC1,-1,-3,83*,23,-6,3
O=C(NCc1cccc(Cl)c1)C1Cc2c(-c3cccc(F)c3)ccnc2O1 (stereo not drawn),-2,2,-5,19,-10,-17
CCOC(=O)NC(=O)CSc1nnnn1-c1ccc(Cl)cc1,2,-2,nt,nt,3,nt
O=c1[nH]c(-c2ccccn2)nc2sc(-c3ccccc3)cc12,-1,12,89*,29,nt,-388
O=C(O)CCNc1nc(C(F)(F)F)nc2ccccc12,-2,2,-17,-8,-4,3
COc1ccc2c3c([nH]c2c1)[C@@H](CO)N(Cc1ccccn1)CC31CCN(C(=O)c2ccccn2)CC1,3,13,nt,nt,1,nt
CNC(=O)C[C@@H]1CC[C@H]2[C@H](COc3ccc(NC(=O)c4ccc(OC)cc4)cc3C(=O)N2C)O1,-5,-4,20,-44,-3,-14[16.7 µM]
CO[C@@H]1CN(C)C(=O)c2ccc(NC(=O)NC(C)C)cc2OC[C@H](C)N(C(=O)CC2CC2)C[C@@H]1C,-2,0,-10,-27,-11,7[16.7 µM]
CCCNC(=O)N1CC2(CN(S(=O)(=O)c3cccc(OC)c3)C2)c2c(n(C)c3cc(OC)ccc23)[C@H]1CO,8.6*,18,nt,nt,-2,nt
COc1cc(OC)cc(C(=O)Nn2c(C)nc3ccccc3c2=O)c1,nt,nt,nt,nt,15,nt
N#Cc1ccccc1COc1ccc(/C=C/C(=O)O)cc1,4,58*,-6,4,nt,30
COc1ccc([C@@H]2[C@@H]3C(=O)N(C(C)(C)C)C(=O)[C@@H]3[C@]3(CC(C)C)C(=O)N(c4cccc(F)c4)C(=O)N23)cc1,1,0,-15,-7,nt,99*
COc1ccc(N2CC(C(=O)N/N=C/c3ccc(C)cc3)CC2=O)cc1 (stereo not drawn),nt,60*,20,-7,3,18
CCOc1ccc(N(C)S(=O)(=O)c2ccc(C)c(C(=O)OCC(=O)c3c[nH]c4ccccc34)c2)cc1,-1,-6,32,5,nt,58*
CCOc1ccc(-n2c(-c3ccc(Br)cc3)c[n+]3c2CCCCC3)cc1,0,35,95*,-2,-10,38
C[C@H](CO)N1C[C@H](C)[C@H](CN(C)Cc2ccc3c(c2)OCO3)OCCCC[C@H](C)Oc2ccc(NC(=O)Nc3ccc4c(c3)OCO4)cc2C1=O,1,-1,22,7,-19,66*[16.7 µM]
CC(C)C[C@H]1CNC(=S)N1CC1CCCN1C[C@H](Cc1ccccc1)N1C[C@H](Cc2ccc(O)cc2)N(CC2CCCCCC2)C1=S (stereo partly drawn),0,7,-5,nt,51*,-40
COCC#Cc1cnc2c(c1)C(=O)N([C@@H](C)CO)C[C@H](C)[C@H](CN(C)C(C)=O)O2,-3,-4,nt,1,2,-39[16.7 µM]

# Screens: PubChem, Broad Institute
